Measurements from different studies.
Read-out: ABTS scavenging

For `Cc1ccc(NC(=O)Cc2c[nH]c3ccccc23)cc1C`, the IC50 was 1.58 µM.
`COc1ccc(-c2nc3cc([N+](=O)[O-])ccc3[nH]2)cc1OCc1ccccc1` has an IC50 of 1.76 µM (absorbance).
`COc1cc(-c2oc3cc(O[C@@H]4O[C@H](CO)[C@@H](O)[C@H](O)[C@H]4O)cc(O)c3c(=O)c2O[C@@H]2O[C@H](CO)[C@@H](O)[C@H](O)[C@H]2O)ccc1O` gave an IC50 of 41.7 µM (absorbance).
`COc1ccc(-c2nc3cc(Cl)ccc3[nH]2)cc1OCc1ccccc1` has an IC50 of 1.75 µM (absorbance).
`CCOC(=O)c1cc(O)c(O)c(O)c1` gave an IC50 of 17.7 µM (absorbance).
With `CSc1cccc(NC(=O)Cc2c[nH]c3ccccc23)c1` the IC50 was 1.52 µM.
With `Cc1c(C)c2c(c(C)c1O)CC[C@@](C)(CCC[C@H](C)CCC[C@H](C)CCCC(C)C)O2` the IC50 was 8.37 µg/mL.
The IC50 of `CCCCCCCCOc1ccc(NC(=O)Cc2c[nH]c3ccccc23)cc1` is reported as 1.8 µM.
`O=c1c(O[C@@H]2O[C@H](CO)[C@@H](O)[C@H](O)[C@H]2O)c(-c2ccc(O)c(O)c2)oc2cc(O)cc(O)c12` has an IC50 of 6.51 µM (absorbance).
With `O=C(Cc1c[nH]c2ccccc12)Nc1ccc(Cl)cc1` the IC50 was 0.46 µM.
For `Fc1ccc2[nH]c(-c3cccc(OCc4ccccc4)c3)nc2c1`, the IC50 was 1.85 µM (absorbance).
With `COC(=O)c1cc(O)c(O)c(O)c1` the IC50 was 14.2 µM (absorbance).
For `O=C1O[C@H]([C@@H](O)CO)C(O)=C1O`, the IC50 was 1.4 µg/mL.
`Fc1ccc2[nH]c(-c3ccccc3OCc3ccccc3)nc2c1` gave an IC50 of 1.77 µM (absorbance).
`O=c1c(O[C@@H]2O[C@H](CO)[C@@H](O)[C@H](O)[C@H]2O)c(-c2ccc(O)cc2)oc2cc(O[C@@H]3O[C@H](CO)[C@@H](O)[C@H](O)[C@H]3O)cc(O)c12` gave an IC50 of 30.6 µM (absorbance).
